Experimental data as given in ChEMBL document CHEMBL4689842, “EUbOPEN Chemogenomics Library wave 1” (2021).

Tested on: HEK-293T
Test: Multiplex assay against HEK293T;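 on Population Tubulin-Different-Phenotype (%): share of the cells with healthy nuclei that show this phenotype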
Assay type: toxicity, cell-based
Details: human
In short: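 At seeding, live cells were stained with Hoechst33342, BioTracker Green Microtubule Cytoskeleton Dye, MitoTracker Red and Annexin V Alexa Fluor 680. After compound addition they were imaged on a CQ1 microscope at 37°C and 5% CO2, and CellPathfinder machine-learning gating sorted them into Hoechst high-intensity objects or normal cells, with normal cells further split into healthy, pyknosed or fragmented nuclei and pyknosed cells into mitotic or apoptotic. Tubulin, mitochondrial-mass and membrane-permeability phenotypes are given as per cents of cells with healthy nuclei.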

[1] = 12 h, 1 µM, compound concentration 1 uM, replicate 1
[2] = 12 h, 1 µM, compound concentration 1 uM, replicate 2
[3] = 12 h, 10 µM, compound concentration 10 uM, replicate 1
[4] = 12 h, 10 µM, compound concentration 10 uM, replicate 2
[5] = 24 h, 1 µM, compound concentration 1 uM, replicate 1
[6] = 24 h, 1 µM, compound concentration 1 uM, replicate 2
[7] = 24 h, 10 µM, compound concentration 10 uM, replicate 1
[8] = 24 h, 10 µM, compound concentration 10 uM, replicate 2
[9] = 48 h, 1 µM, compound concentration 1 uM, replicate 1
[10] = 48 h, 1 µM, compound concentration 1 uM, replicate 2
[11] = 48 h, 10 µM, compound concentration 10 uM, replicate 1
[12] = 48 h, 10 µM, compound concentration 10 uM, replicate 2

Compound: CNC(=O)Nc1ccc(-c2nc(N3CC4CCC(C3)O4)c3cnn(C4CCC5(CC4)OCCO5)c3n2)cc1
- Population Apoptotic (%) [1]: 55%
- Population Fragmented Nuclei (%) [1]: 24%
- Population Healthy Nuclei (%) [1]: 6%
- Population Hoechst High Intensity Objects (%) [1]: 20%
- Population Membrane Permeable-Phenotype (%) [1]: 0%
- Population Mitochondria Different-Phenotype (%) [1]: 75%
- Population Mitotic Cells (%) [1]: 44%
- Population Normal (%) [1]: 79%
- Population Pyknosed Nuclei (%) [1]: 68%
- Population Tubulin-Different-Phenotype (%) [1]: 50%
- Total Cell Count [1]: 149
- Population Apoptotic (%) [2]: 23%
- Population Fragmented Nuclei (%) [2]: 9%
- Population Healthy Nuclei (%) [2]: 26%
- Population Hoechst High Intensity Objects (%) [2]: 10%
- Population Membrane Permeable-Phenotype (%) [2]: 8%
- Population Mitochondria Different-Phenotype (%) [2]: 32%
- Population Mitotic Cells (%) [2]: 76%
- Population Normal (%) [2]: 89%
- Population Pyknosed Nuclei (%) [2]: 64%
- Population Tubulin-Different-Phenotype (%) [2]: 24%
- Total Cell Count [2]: 155
- Population Apoptotic (%) [3]: 76%
- Population Fragmented Nuclei (%) [3]: 18%
- Population Healthy Nuclei (%) [3]: 7%
- Population Hoechst High Intensity Objects (%) [3]: 26%
- Population Membrane Permeable-Phenotype (%) [3]: 11%
- Population Mitochondria Different-Phenotype (%) [3]: 88%
- Population Mitotic Cells (%) [3]: 23%
- Population Normal (%) [3]: 73%
- Population Pyknosed Nuclei (%) [3]: 73%
- Population Tubulin-Different-Phenotype (%) [3]: 88%
- Total Cell Count [3]: 167
- Population Apoptotic (%) [4]: 56%
- Population Fragmented Nuclei (%) [4]: 8%
- Population Healthy Nuclei (%) [4]: 8%
- Population Hoechst High Intensity Objects (%) [4]: 7%
- Population Membrane Permeable-Phenotype (%) [4]: 6%
- Population Mitochondria Different-Phenotype (%) [4]: 100%
- Population Mitotic Cells (%) [4]: 43%
- Population Normal (%) [4]: 92%
- Population Pyknosed Nuclei (%) [4]: 82%
- Population Tubulin-Different-Phenotype (%) [4]: 100%
- Total Cell Count [4]: 182
- Population Apoptotic (%) [5]: 68%
- Population Fragmented Nuclei (%) [5]: 32%
- Population Healthy Nuclei (%) [5]: 5%
- Population Hoechst High Intensity Objects (%) [5]: 29%
- Population Membrane Permeable-Phenotype (%) [5]: 16%
- Population Mitochondria Different-Phenotype (%) [5]: 66%
- Population Mitotic Cells (%) [5]: 31%
- Population Normal (%) [5]: 70%
- Population Pyknosed Nuclei (%) [5]: 61%
- Population Tubulin-Different-Phenotype (%) [5]: 16%
- Total Cell Count [5]: 151
- Population Apoptotic (%) [6]: 21%
- Population Fragmented Nuclei (%) [6]: 12%
- Population Healthy Nuclei (%) [6]: 34%
- Population Hoechst High Intensity Objects (%) [6]: 10%
- Population Membrane Permeable-Phenotype (%) [6]: 8%
- Population Mitochondria Different-Phenotype (%) [6]: 35%
- Population Mitotic Cells (%) [6]: 78%
- Population Normal (%) [6]: 89%
- Population Pyknosed Nuclei (%) [6]: 53%
- Population Tubulin-Different-Phenotype (%) [6]: 20%
- Total Cell Count [6]: 158
- Population Apoptotic (%) [7]: 81%
- Population Fragmented Nuclei (%) [7]: 23%
- Population Healthy Nuclei (%) [7]: 3%
- Population Hoechst High Intensity Objects (%) [7]: 27%
- Population Membrane Permeable-Phenotype (%) [7]: 25%
- Population Mitochondria Different-Phenotype (%) [7]: 75%
- Population Mitotic Cells (%) [7]: 18%
- Population Normal (%) [7]: 72%
- Population Pyknosed Nuclei (%) [7]: 73%
- Population Tubulin-Different-Phenotype (%) [7]: 75%
- Total Cell Count [7]: 165
- Population Apoptotic (%) [8]: 68%
- Population Fragmented Nuclei (%) [8]: 10%
- Population Healthy Nuclei (%) [8]: 17%
- Population Hoechst High Intensity Objects (%) [8]: 11%
- Population Membrane Permeable-Phenotype (%) [8]: 17%
- Population Mitochondria Different-Phenotype (%) [8]: 85%
- Population Mitotic Cells (%) [8]: 31%
- Population Normal (%) [8]: 88%
- Population Pyknosed Nuclei (%) [8]: 72%
- Population Tubulin-Different-Phenotype (%) [8]: 96%
- Total Cell Count [8]: 182
- Population Apoptotic (%) [9]: 62%
- Population Fragmented Nuclei (%) [9]: 46%
- Population Healthy Nuclei (%) [9]: 3%
- Population Hoechst High Intensity Objects (%) [9]: 33%
- Population Membrane Permeable-Phenotype (%) [9]: 0%
- Population Mitochondria Different-Phenotype (%) [9]: 66%
- Population Mitotic Cells (%) [9]: 37%
- Population Normal (%) [9]: 66%
- Population Pyknosed Nuclei (%) [9]: 50%
- Population Tubulin-Different-Phenotype (%) [9]: 33%
- Total Cell Count [9]: 144
- Population Apoptotic (%) [10]: 34%
- Population Fragmented Nuclei (%) [10]: 13%
- Population Healthy Nuclei (%) [10]: 46%
- Population Hoechst High Intensity Objects (%) [10]: 11%
- Population Membrane Permeable-Phenotype (%) [10]: 1%
- Population Mitochondria Different-Phenotype (%) [10]: 50%
- Population Mitotic Cells (%) [10]: 65%
- Population Normal (%) [10]: 88%
- Population Pyknosed Nuclei (%) [10]: 40%
- Population Tubulin-Different-Phenotype (%) [10]: 61%
- Total Cell Count [10]: 138
- Population Apoptotic (%) [11]: 84%
- Population Fragmented Nuclei (%) [11]: 35%
- Population Healthy Nuclei (%) [11]: 8%
- Population Hoechst High Intensity Objects (%) [11]: 23%
- Population Membrane Permeable-Phenotype (%) [11]: 11%
- Population Mitochondria Different-Phenotype (%) [11]: 100%
- Population Mitotic Cells (%) [11]: 15%
- Population Normal (%) [11]: 76%
- Population Pyknosed Nuclei (%) [11]: 56%
- Population Tubulin-Different-Phenotype (%) [11]: 100%
- Total Cell Count [11]: 146
- Population Apoptotic (%) [12]: 65%
- Population Fragmented Nuclei (%) [12]: 8%
- Population Healthy Nuclei (%) [12]: 40%
- Population Hoechst High Intensity Objects (%) [12]: 8%
- Population Membrane Permeable-Phenotype (%) [12]: 1%
- Population Mitochondria Different-Phenotype (%) [12]: 83%
- Population Mitotic Cells (%) [12]: 34%
- Population Normal (%) [12]: 91%
- Population Pyknosed Nuclei (%) [12]: 51%
- Population Tubulin-Different-Phenotype (%) [12]: 90%
- Total Cell Count [12]: 181
